For assay [1], the target named is T1, Cannabinoid receptor 1 (Homo sapiens, UniProt P21554). As to the kind of experiment: Allosteric antagonist activity at human CB1 receptor expressed in CHO-RD-HGA16 cells overexpressing Galpha16 assessed as inhibition of CP55940-stimulated calcium mobilization preincubated for 15 mins followed by agonist addition and measured every 1 sec for 90 secs by Calcium-3 dye based FLIPR assay. The assay is classed as functional, cell-based. For orientation: A change in cytosolic calcium serves as a functional read-out for many receptors and channels.

The target of assay [2] is T1, Cannabinoid receptor 1. As to the kind of experiment: Agonist activity at human CB1 receptor expressed in CHO-RD-HGA16 cells overexpressing Galpha16 assessed as stimulation of calcium mobilization measured every 1 sec for 90 secs by Calcium-3 dye based FLIPR assay relative to Emax of CP55940. The assay is classed as functional, cell-based. As to conditions: time 90.0 sec. In a few lines: (§1)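 Agonist screen. […] They were pretreated with vehicle (BSA/DMSO/EtOH buffer) for 15 min, and a single concentration of test compound was added at 10 s. Fluorescence (485/525 nm) was read for 90 s. RFU is expressed as % of CP55,940 Emax RFU. Line 1 uses hCB1 cells; line 2 uses hCB2 cells.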

Assay [3] has as its target T2, Cannabinoid receptor 2 (Homo sapiens, UniProt P34972). As to the kind of experiment: Antagonist activity at human CB2 receptor expressed in CHO-RD-HGA16 cells overexpressing Galpha16 assessed as inhibition of CP55940-stimulated calcium mobilization at 10 uM preincubated for 15 mins followed by agonist addition and measured every 1 sec for 90 secs by Calcium-3 dye based FLIPR assay. As to conditions: time 990.0 sec. In kind it is functional, cell-based.

Assay [4] deals with T2, Cannabinoid receptor 2. As to the kind of experiment: Antagonist activity at human CB2 receptor expressed in CHO-RD-HGA16 cells overexpressing Galpha16 assessed as inhibition of CP55940-stimulated calcium mobilization preincubated for 15 mins followed by agonist addition and measured every 1 sec for 90 secs by Calcium-3 dye based FLIPR assay. In kind it is functional, cell-based.

For assay [5], the target named is T2, Cannabinoid receptor 2. Put plainly: Agonist activity at human CB2 receptor expressed in CHO-RD-HGA16 cells overexpressing Galpha16 assessed as stimulation of calcium mobilization measured every 1 sec for 90 secs by Calcium-3 dye based FLIPR assay relative to Emax of CP55940. The assay is classed as functional, cell-based. As to conditions: time 90.0 sec. Put shortly: as §1

Assay [6] addresses T1, Cannabinoid receptor 1. Put plainly: biochemical.
Assay [7] addresses T1, Cannabinoid receptor 1. As to the kind of experiment: Allosteric antagonist activity at N-terminal 3HA-tagged human CB1 receptor expressed in HEK293 cells assessed as reduction in CP55940-stimulated inhibition of forskolin-induced cAMP accumulation measured for 20 mins by BRET assay. In kind it is functional, cell-based. For orientation: Changes in cAMP serve as a functional read-out for many G protein-coupled receptors.

Experimental findings from ChEMBL document CHEMBL4834454 (Bioorg Med Chem, 2021) are described below.

T1 sequence (P21554 whole entry): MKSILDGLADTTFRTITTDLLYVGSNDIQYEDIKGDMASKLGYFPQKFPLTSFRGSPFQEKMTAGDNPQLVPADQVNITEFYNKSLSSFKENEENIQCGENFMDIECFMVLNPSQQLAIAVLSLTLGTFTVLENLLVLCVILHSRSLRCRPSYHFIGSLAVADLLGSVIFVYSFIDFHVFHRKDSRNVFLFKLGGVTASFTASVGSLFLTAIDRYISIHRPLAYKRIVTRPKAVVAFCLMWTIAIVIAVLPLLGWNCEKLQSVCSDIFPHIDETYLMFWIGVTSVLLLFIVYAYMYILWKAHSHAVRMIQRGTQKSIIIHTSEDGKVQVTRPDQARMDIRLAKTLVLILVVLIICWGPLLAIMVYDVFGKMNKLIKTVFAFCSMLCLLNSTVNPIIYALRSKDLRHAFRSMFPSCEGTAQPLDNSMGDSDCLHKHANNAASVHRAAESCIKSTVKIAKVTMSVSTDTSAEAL
T2 sequence (P34972 whole entry): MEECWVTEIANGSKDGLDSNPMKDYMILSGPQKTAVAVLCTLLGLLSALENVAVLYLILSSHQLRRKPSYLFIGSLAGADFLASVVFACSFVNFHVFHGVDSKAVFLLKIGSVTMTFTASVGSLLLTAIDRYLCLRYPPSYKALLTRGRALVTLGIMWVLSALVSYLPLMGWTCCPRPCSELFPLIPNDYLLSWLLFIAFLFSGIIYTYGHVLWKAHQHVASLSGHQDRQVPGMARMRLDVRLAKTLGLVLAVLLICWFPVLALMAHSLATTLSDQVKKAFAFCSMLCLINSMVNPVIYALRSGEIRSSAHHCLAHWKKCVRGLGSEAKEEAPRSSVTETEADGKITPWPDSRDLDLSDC

For `O=C(NCCc1ccc(N2CCCC2)cc1)Nc1ccc(Cl)cc1`, the figures for the IC50 on Cannabinoid receptor 1 [1], at Cannabinoid receptor 2 [4] and at Cannabinoid receptor 1 [6] were 0.794 µM, > 10 µM and 39.8 µM, respectively. Moreover, the Activity on Cannabinoid receptor 1 [2] is < 30%; at Cannabinoid receptor 2 [5], < 10%. In addition, the inhibition at Cannabinoid receptor 2 [3] is < 50%.

`O=C(NCCc1cccs1)Nc1ccc(Cl)cc1`: the Activity was < 30% at Cannabinoid receptor 1 [2] and < 10% at Cannabinoid receptor 2 [5]. The inhibition on Cannabinoid receptor 2 [3] was < 50%. In addition, the concentration for half-maximal inhibition (IC50) on Cannabinoid receptor 2 [4] is > 10 µM.

For the compound `CCc1c(C(=O)NCCc2ccc(N3CCCCC3)cc2)[nH]c2ccc(Cl)cc12`, the IC50 is 0.794 µM at Cannabinoid receptor 1 [1], 0.158 µM at Cannabinoid receptor 1 [7], > 10 µM on Cannabinoid receptor 2 [4] and 1 µM against Cannabinoid receptor 1 [6]. The inhibition at Cannabinoid receptor 2 [3] is < 50%. In addition, at Cannabinoid receptor 2 [5], the Activity is < 10%.

In the case of `CCN(CC)c1ccc(CCNC(=O)Nc2ccc(Cl)cc2)cc1`, the IC50 on Cannabinoid receptor 1 [1] is 3.16 µM; at Cannabinoid receptor 2 [4], > 10 µM. Moreover, the Activity was < 30% at Cannabinoid receptor 1 [2] and < 10% on Cannabinoid receptor 2 [5]. The inhibition at Cannabinoid receptor 2 [3] was < 50%.

On to `O=C(NCCc1ccccc1)Nc1ccc(Cl)cc1`, for which the IC50 at Cannabinoid receptor 1 [1] is 0.2 µM; at Cannabinoid receptor 1 [7] it was 3.16 µM; on Cannabinoid receptor 2 [4] it was > 10 µM; at Cannabinoid receptor 1 [6] it was 6.31 µM. Further, the inhibition at Cannabinoid receptor 2 [3] is < 50%. Besides, the Activity at Cannabinoid receptor 2 [5] was < 10%.

In the case of `O=C(NCCN1CCCCC1)Nc1ccc(Cl)cc1`, the values for the Activity at Cannabinoid receptor 1 [2] and on Cannabinoid receptor 2 [5] were < 30% and < 10%, respectively. Besides, at Cannabinoid receptor 2 [3], the inhibition was < 50%. At Cannabinoid receptor 2 [4], the IC50 was > 10 µM.

Regarding `Cc1ccc(CCNC(=O)Nc2ccc(Cl)cc2)o1`, the values for the Activity at Cannabinoid receptor 1 [2] and on Cannabinoid receptor 2 [5] were < 30% and < 10%, respectively. Besides, the inhibition at Cannabinoid receptor 2 [3] was < 50%. On Cannabinoid receptor 2 [4], the half-inhibitory concentration (IC50) is > 10 µM.

As for `O=C(NCCN1CCOCC1)Nc1ccc(Cl)cc1`, the Activity at Cannabinoid receptor 1 [2] is < 30%; at Cannabinoid receptor 2 [5], < 10%. Also, the inhibition at Cannabinoid receptor 2 [3] was < 50%. Moreover, the IC50 on Cannabinoid receptor 2 [4] was > 10 µM.

For `O=C(NCc1ccccc1)Nc1ccc(Cl)cc1`, the Activity on Cannabinoid receptor 1 [2] was < 30%; at Cannabinoid receptor 2 [5], < 10%. In addition, the inhibition on Cannabinoid receptor 2 [3] was < 50%. In addition, the IC50 on Cannabinoid receptor 2 [4] is > 10 µM.

For the compound `CN1CCN(CCNC(=O)Nc2ccc(Cl)cc2)CC1`, the Activity at Cannabinoid receptor 1 [2] was < 30%; at Cannabinoid receptor 2 [5] it was < 10%. Besides, at Cannabinoid receptor 2 [3], the inhibition is < 50%. Moreover, the IC50 at Cannabinoid receptor 2 [4] is > 10 µM.

`O=C(NCCc1ccccn1)Nc1ccc(Cl)cc1`: the IC50 on Cannabinoid receptor 1 [1] was 3.98 µM; at Cannabinoid receptor 2 [4] it was > 10 µM. The Activity on Cannabinoid receptor 1 [2] was < 30%; on Cannabinoid receptor 2 [5], < 10%. Further, the inhibition at Cannabinoid receptor 2 [3] was < 50%.

As to `O=C(NCCc1cccnc1)Nc1ccc(Cl)cc1`, the Activity on Cannabinoid receptor 1 [2] was < 30%; at Cannabinoid receptor 2 [5], < 10%. In addition, the inhibition at Cannabinoid receptor 2 [3] is < 50%. The IC50 on Cannabinoid receptor 2 [4] is > 10 µM.

On to `O=C(NCC1(c2ccccc2)CC1)Nc1ccc(Cl)cc1`, for which the IC50 at Cannabinoid receptor 1 [1] is 5.01 µM; on Cannabinoid receptor 2 [4] it was > 10 µM. The values for the Activity at Cannabinoid receptor 1 [2] and at Cannabinoid receptor 2 [5] were < 30% and < 10%, respectively. Moreover, on Cannabinoid receptor 2 [3], the inhibition was < 50%.

In the case of `O=C(NCC(F)(F)c1ccccc1)Nc1ccc(Cl)cc1`, the results for the Activity at Cannabinoid receptor 1 [2] and on Cannabinoid receptor 2 [5] were < 30% and < 10%, respectively. The inhibition at Cannabinoid receptor 2 [3] is < 50%. Besides, the IC50 on Cannabinoid receptor 2 [4] is > 10 µM.

On to `O=C(NCCc1ccncc1)Nc1ccc(Cl)cc1`, for which the Activity is < 30% on Cannabinoid receptor 1 [2] and < 10% on Cannabinoid receptor 2 [5]. Besides, on Cannabinoid receptor 2 [3], the inhibition was < 50%. At Cannabinoid receptor 2 [4], the IC50 was > 10 µM.

On to `CC(=O)NCCNC(=O)Nc1ccc(Cl)cc1`, for which the IC50 is 1.58 µM at Cannabinoid receptor 1 [1] and > 10 µM on Cannabinoid receptor 2 [4]. The Activity is < 30% on Cannabinoid receptor 1 [2] and < 10% on Cannabinoid receptor 2 [5]. Besides, the inhibition at Cannabinoid receptor 2 [3] is < 50%.

For the compound `O=C(Nc1ccc(Cl)cc1)Nc1cccc(-c2cccc(N3CCCC3)n2)c1`, the values for the Activity at Cannabinoid receptor 1 [2] and on Cannabinoid receptor 2 [5] were < 30% and < 10%, respectively. The 50% inhibitory concentration (IC50) on Cannabinoid receptor 2 [4] is > 10 µM.

Take `O=C(NC[C@H]1C[C@@H]1c1ccccc1)Nc1ccc(Cl)cc1` (relative stereo): the Activity at Cannabinoid receptor 1 [2] was < 30%; on Cannabinoid receptor 2 [5], < 10%. Besides, the inhibition on Cannabinoid receptor 2 [3] is < 50%. The 50% inhibitory concentration (IC50) at Cannabinoid receptor 2 [4] was > 10 µM.

For the compound `CN(C)c1ccc(CCNC(=O)Nc2ccc(Cl)cc2)cc1`, the IC50 was 0.251 µM on Cannabinoid receptor 1 [1], 2.51 µM at Cannabinoid receptor 1 [7], > 10 µM at Cannabinoid receptor 2 [4] and 15.8 µM on Cannabinoid receptor 1 [6]. The Activity was < 30% at Cannabinoid receptor 1 [2] and < 10% on Cannabinoid receptor 2 [5]. Further, the inhibition at Cannabinoid receptor 2 [3] was < 50%.

On to `O=C(NCCN1CCCC1)Nc1ccc(Cl)cc1`, for which the Activity is < 30% on Cannabinoid receptor 1 [2] and < 10% at Cannabinoid receptor 2 [5]. Besides, the inhibition at Cannabinoid receptor 2 [3] was < 50%. Moreover, the IC50 on Cannabinoid receptor 2 [4] was > 10 µM.

For `CC(C)(CNC(=O)Nc1ccc(Cl)cc1)c1ccccc1`, the Activity at Cannabinoid receptor 1 [2] was < 30%; at Cannabinoid receptor 2 [5], < 10%. Further, the inhibition on Cannabinoid receptor 2 [3] was < 50%. The IC50 at Cannabinoid receptor 2 [4] is > 10 µM.

For `O=C(NCCc1ccc(N2CCCCC2)cc1)Nc1ccc(Cl)cc1`, the IC50 on Cannabinoid receptor 1 [1] is 0.794 µM; at Cannabinoid receptor 2 [4], > 10 µM; against Cannabinoid receptor 1 [6], 1.26 µM. Besides, at Cannabinoid receptor 2 [3], the inhibition is < 50%. For the same compound, the Activity at Cannabinoid receptor 2 [5] is < 10%.

`O=C(NCCCc1ccccc1)Nc1ccc(Cl)cc1`: the results for the IC50 at Cannabinoid receptor 1 [1] and at Cannabinoid receptor 2 [4] were 3.98 µM and > 10 µM, respectively. In addition, the Activity on Cannabinoid receptor 1 [2] was < 30%; on Cannabinoid receptor 2 [5], < 10%. The inhibition on Cannabinoid receptor 2 [3] is < 50%.

As to `CC(C)(Cc1ccccc1)NC(=O)Nc1ccc(Cl)cc1`, the values for the Activity on Cannabinoid receptor 1 [2] and on Cannabinoid receptor 2 [5] were < 30% and < 10%, respectively. Also, the inhibition on Cannabinoid receptor 2 [3] was < 50%. Further, at Cannabinoid receptor 2 [4], the half-maximal inhibitory concentration (IC50) was > 10 µM.

As to `O=C(Nc1ccc(Cl)cc1)NC1(Cc2ccccc2)CC1`, the figures for the Activity on Cannabinoid receptor 1 [2] and on Cannabinoid receptor 2 [5] were < 30% and < 10%, respectively. The inhibition at Cannabinoid receptor 2 [3] is < 50%. Further, on Cannabinoid receptor 2 [4], the concentration for half-maximal inhibition (IC50) is > 10 µM.

For `O=C(NCCc1ccsc1)Nc1ccc(Cl)cc1`, the Activity was < 30% at Cannabinoid receptor 1 [2] and < 10% on Cannabinoid receptor 2 [5]. The inhibition on Cannabinoid receptor 2 [3] is < 50%. On Cannabinoid receptor 2 [4], the IC50 is > 10 µM.

Usually IC50 stands for the concentration at which inhibition is half-maximal. Broadly, the inhibition is the share of the control response that was lost under treatment.
